From ChEMBL document CHEMBL1150563, “Six new diarylheptanoids from the seeds of Alpinia blepharocalyx” (2001) come the findings set out here.

Where only a bound is given, the exact number is not on record here.

Test [1] in a line: Antiproliferative activity against mouse Colon 26-L5 cells by MTT assay. It counts as functional. The following applies: read-out: ED50 (the source's name). The gist of the method: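 Murine colon 26-L5 carcinoma cells grown in RPMI-1640 with 10% fetal calf serum, 0.1% NaHCO3 and 2 mM glutamine. Cell viability in presence and absence of agent measured by MTT; 5-fluorouracil served as positive control. ED50 derived from the mean of six determinations.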
(Tetrazolium dyes change colour on reduction, which living cells bring about.)

Test [2] relates to HT-1080. In words: Antiproliferative activity against human HT1080 cells by MTT assay. It counts as functional. The following applies: read-out: ED50 (the source's name). The gist of the method:
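Human HT-1080 fibrosarcoma cells grown in Eagle's MEM with 10% fetal calf serum, 0.1% NaHCO3 and 2 mM glutamine. Viability with and without test agent read by MTT assay; 5-fluorouracil as positive control. ED50 calculated from the mean of six determinations.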

Take `COc1cc(O)cc2c1C(=O)C[C@@H](c1ccc(O)cc1)O2`: the EC50 in test [1] and in test [2] was more than 100 µM in each case.

With `O=C(/C=C(O)/C=C/c1ccc(O)cc1)CCc1ccc(O)cc1`, the EC50 in test [1] is 62.6 µM; in test [2], more than 100 µM.

For the compound `COc1cc(O)cc(OC)c1C(=O)/C=C/c1ccc(O)cc1`, the EC50 in test [1] worked out at 28.7 µM; in test [2], 50.5 µM.

Turning to `CCO[C@H](/C=C/c1ccccc1)C[C@@H](O)CCc1ccc(O)cc1`, the EC50 was 94.6 µM in test [1] and more than 100 µM in test [2].

With `COc1cc(/C=C/c2ccc(O)cc2)oc(=O)c1`, the EC50 in test [1] is 20.7 µM; in test [2], 20.1 µM.

As for `O=C(/C=C/C=C/c1ccc(O)cc1)CCc1ccc(O)cc1`, the EC50 in test [1] is 57.7 µM; in test [2] it was 78.8 µM.

As for `Oc1ccc(CC[C@H](O)C[C@@H](O)CCc2ccc(O)cc2)cc1`, the EC50 in test [1] stood at 12.8 µM; in test [2], 94.4 µM.

`CO[C@H](/C=C/c1ccccc1)C[C@@H](O)CCc1ccc(O)cc1`: the EC50 in test [1] was 86.4 µM; in test [2] it was more than 100 µM.

In the case of `CO[C@@H](/C=C/c1ccccc1)C[C@@H](O)CCc1ccc(O)cc1`, the EC50 in test [1] and in test [2] was more than 100 µM throughout.

Take `CCO[C@@H](/C=C/c1ccccc1)C[C@@H](O)CCc1ccc(O)cc1`: the EC50 in test [1] and in test [2] was more than 100 µM each time.

Consider `CO[C@@H](CCc1ccc(O)cc1)CC(=O)/C=C/c1ccc(O)cc1`, for which the EC50 worked out at 5.2 µM in test [1] and 10.1 µM in test [2].

Regarding `CC(=O)/C=C/c1ccc(O)cc1`, the EC50 in test [1] and in test [2] was more than 100 µM throughout.

As for `O=C(/C=C/c1ccc(O)cc1)c1ccc(O)cc1` [4,4'-DIHYDROXYCHALCONE], the EC50 in test [1] and in test [2] was more than 100 µM throughout.

As to `O=Cc1ccc(O)cc1` [4-HYDROXYBENZALDEHYDE], the EC50 in test [1] and in test [2] was more than 100 µM each time.

In the case of `O=C(O)/C=C/c1ccc(O)cc1` [COUMARIC ACID], the EC50 in test [1] and in test [2] was more than 100 µM in each case.

As to `COc1cc(/C=C/c2ccccc2)oc(=O)c1` [DESMETHOXYYANGONIN], the EC50 in test [1] and in test [2] was more than 100 µM in each case.

For the compound `O=c1[nH]cc(F)c(=O)[nH]1` [FLUOROURACIL], the EC50 in test [1] is 0.5 µM; in test [2] it was 8 µM.

In the case of `COc1cc(O)cc(O)c1C(=O)/C=C/c1ccc(O)cc1` [HELICHRYSETIN], the EC50 in test [1] was determined as 64.7 µM; in test [2], 40.1 µM.

Consider `COC(=O)/C=C/c1ccc(O)cc1` [METHYL P-HYDROXYCINNAMATE], for which the EC50 in test [1] was 84.2 µM; in test [2], more than 100 µM.

For the compound `Oc1cc(O)cc(O)c1` [PHLOROGLUCINOL], the results for the EC50 in test [1] and in test [2] were 26.4 µM and 20.9 µM, respectively.

For the compound `CC[C@H](CC[C@@H](C)[C@H]1CC[C@H]2[C@@H]3CC=C4C[C@@H](O[C@@H]5O[C@H](CO)[C@@H](O)[C@H](O)[C@H]5O)CC[C@]4(C)[C@H]3CC[C@]12C)C(C)C` [SITOGLUSIDE], the EC50 in test [1] and in test [2] was more than 100 µM throughout.
